eIF4H FP inh = inhibitors of RNA binding by human eIF4H; Q15056; eIF4H fluorescence polarization binding assay; inhibition, % at 35 µM; 290,000 tested, 0.94% active; AID 2012;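 further: calls also rest on retests at 20 µM and on dose response follow-up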
EBNA-1 inh = blocks EBNA-1 binding to DNA. EBNA-1 DNA binding, fluorescence polarization. inhibition, % at 14.8 µM. 300,000 tested, 0.34% active. AID 1950; in the data active means inhibition above about 28%
PABP FP inh = blocks human PABP binding to poly(A) RNA. P11940. fluorescence polarization. inhibition, % at 35 µM. 290,000 tested, 1% active. AID 2014;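 further: calls also rest on retests at 20 µM and on dose response follow-up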
ZTA counter = blocks Epstein-Barr virus ZTA, an EBNA-1 counter-screen. ZTA-DNA binding, fluorescence polarization. inhibition, % at 11 µM. 320,000 tested, 0.15% active; in the data active means inhibition above about 33%
Target sequence (P03206 whole entry, looked up): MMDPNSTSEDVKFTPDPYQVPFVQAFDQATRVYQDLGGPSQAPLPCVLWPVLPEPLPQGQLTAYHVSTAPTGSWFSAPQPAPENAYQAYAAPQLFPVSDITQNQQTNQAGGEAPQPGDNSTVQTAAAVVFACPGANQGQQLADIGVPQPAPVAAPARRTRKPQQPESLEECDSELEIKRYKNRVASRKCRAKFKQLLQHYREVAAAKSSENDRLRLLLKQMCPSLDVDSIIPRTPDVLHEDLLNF
PABP1 MLLE inh = inhibitors of microRNA-mediated deadenylation, human PABP1 MLLE binding; GST-MLLE / FITC-PAM2 fluorescence polarization; inhibition, % at 20 µM; P11940; 360,000 tested, 0.36% active; in the data active means inhibition above about 35%, passing the limit was not always enough
HCV NS3 hel inh = blocks Hepatitis C virus NS3 helicase unwinding; AID 1800; NS3 helicase DNA unwinding, Cy5 molecular beacon fluorescence; 290,000 tested, 0.56% active; inhibition, % at 10.9 µM;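 active means inhibition above the mean of all tested compounds plus 3 SD, set per campaign, cut at about 35% in these data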
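Measured by: Cy5 fluorescence, 0 and 60 min reads / Assay system: NS3 helicase fragment of HCV / Control set: low DMSO, high thioflavine S at 110 µM / Times: 1 h reaction at 25 °C, ATP-initiated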
Numbers stand for hits; - = inactive; ? = inconclusive; . = no result shown; + = active, no number. Compounds with a hit are over-represented: about 2.1% of the library has one in this group of screens. Unless noted, how the calls were made is not given here.

SMILES	eIF4H FP inh	EBNA-1 inh	PABP FP inh	ZTA counter	PABP1 MLLE inh	HCV NS3 hel inh
O=C(NC(=S)Nc1ccc(S(=O)(=O)Nc2nccs2)cc1)c1cccnc1	-	-	-	-	41	-
Cc1cc(O)ccc1Nc1nc2ccccc2nc1Nc1ccc(O)cc1C	24	-	75	-	-	-
O=C1C(Br)=Cc2cccc3cccc1c23	?	-	?	-	-	-
CCOC(=O)C1CCN(C(=O)C2CCN(S(=O)(=O)c3ccc4ccccc4c3)CC2)CC1	-	-	-	-	-	-
CC1(C)CC(NCc2cccc([N+](=O)[O-])c2)CC(C)(C)N1	81	-	61	-	-	-
O=C(COC(=O)c1cncc(Br)c1)NCc1ccccc1	-	-	-	-	-	-
Cc1nc(-n2[nH]c3c(c2=O)CCCC3)[nH]c(=O)c1Cc1ccccc1	?	-	104	-	-	-
O=C(CSc1ncccn1)NN=C1CCCCCC1	82	-	120	-	-	-
CCn1c(N)c(C(=O)NC2CCCCC2)sc1=S	-	-	-	-	42	-
N#CC(C#N)=c1ccc2c(c1)NC1(CCCCC1)N=2	-	38	-	40	-	-
Cc1cc(N2C(=O)C(O)=C(C(=O)c3cc4ccccc4o3)C2c2ccc(OC(C)C)cc2)no1 (stereo not given)	-	-	-	-	-	-
COc1cccc(/C=C2\SC(=O)N(CC(=O)NC3C=CS(=O)(=O)C3)C2=O)c1 (stereo not given)	-	-	-	-	41	-
COc1ccc(C2CC(c3cccs3)=NN2S(C)(=O)=O)cc1 (stereo not given)	-	-	-	-	-	-
Cc1ccc(S(=O)(=O)N2[C@@H](c3ccc(Cl)cc3)C(C(=O)O)=CC[C@H]2c2ccc3c(c2)OCO3)cc1	.	-	.	-	-	.
O=C(COC(=O)c1ccccc1S(=O)(=O)N1CCCCC1)NCC(F)(F)F	+	-	73	-	-	-
Cc1ccc2cc(C)c3nnc(SCC(=O)c4cccs4)n3c2c1C	96.4	-	6.4	-	-	-
CC(O)Cc1cn(CC(=O)N2CCNCC2)nn1 (stereo not given)	-	-	-	-	-	.
N#CCCN(C(=O)CSc1ccc2c(c1)OCCO2)c1ccccc1	-	-	-	-	41	-
O=C(CSc1nnc(CNC(=O)c2c(F)cccc2Cl)o1)NC1CCCC1	-	-	-	-	-	-
Cc1ccc(C(O)Cn2cc([N+](=O)[O-])nc2C)cc1 (stereo not given)	-	-	-	-	-	-
O=C(NC1CCN(Cc2nnnn2CCc2ccccc2)CC1)c1ccccc1F	-	-	-	-	-	-
CCCc1nn2c(=O)cc(O)nc2s1	-	-	-	-	-	-
Nc1c(C(=O)Nc2ccccc2)sc2nc(-c3cccnc3)ccc12	-	-	-	-	.	-
COc1cccc(C2C(C(=O)c3cccs3)=C(O)C(=O)N2c2cc(C)on2)c1 (stereo not given)	-	-	-	-	-	-
Cc1ccccc1CNC(=O)CCc1ccccc1	-	-	-	-	-	-
SMILES	eIF4H FP inh	EBNA-1 inh	PABP FP inh	ZTA counter	PABP1 MLLE inh	HCV NS3 hel inh
CCOC(=O)c1cnc2ccc(Br)cc2c1NCCO	-	-	-	-	-	-
CCOC(=O)c1c(C)[nH]c(C(=O)COC(=O)CSC)c1C	-	-	-	-	-	-
COCCCNC(=O)c1cccn2c(=O)c3cc4ccccc4cc3nc12	-	-	67.3	-	-	-
CN(C)c1ccc(/C=N/NC(=O)c2ccccc2O)o1	-	-	-	-	-	-
COc1ccccc1C(=O)NC(CCSC)C(=O)NC1CCCCCC1 (stereo not given)	-	-	+	-	-	-
O=C(O)CSc1nc2c(c(C(F)(F)F)n1)CCCC2	-	-	-	-	-	-
COc1ccc(C(=O)CCN2CCCC(C)C2)cc1 (stereo not given)	-	-	-	-	41	-
Cc1ccc(C(=O)N/N=C/c2cccc(OC(=O)/C=C/c3ccco3)c2)cn1	86	-	-	-	-	-
Cc1[nH]c2ccc(C(=O)O)cc2c1C	-	-	-	-	-	-
Cc1c(C(=O)Nc2ccc(S(N)(=O)=O)cc2)oc2ccc(Cl)cc12	-	-	-	-	-	-
O=C(CSC1=NCCS1)Nc1nc2ccccc2s1	-	-	-	-	42	-
O=C(NC(=S)Nc1ccccc1)c1cncc(C#Cc2ccccc2)c1	-	-	-	-	40	-
C=CCN(CC=C)CCOc1ccc(OC(C)C)cc1	-	-	-	-	-	-
COc1cc(/C=C2\C(=N)N3N=C(S(C)(=O)=O)SC3=NC2=O)ccc1OC(=O)c1cccs1	-	-	-	-	-	-
O=C(O)CN1C(=O)/C(=C2\SC(=S)N(C(Cc3ccccc3)C(=O)O)C2=O)c2ccccc21 (stereo not given)	-	-	-	-	39	-
N#Cc1c(-c2ccco2)ccn(Cc2cccc(F)c2)c1=O	70	-	+	-	-	-
N#CC1=C(N)C(C#N)(C#N)C(c2ccncc2)C2CN(C(=O)OCc3ccccc3)CC=C12 (stereo not given)	75	-	9.4	-	-	-
Cc1ccc(O)c(N=Cc2cc(Cc3ccccc3)cc([N+](=O)[O-])c2O)c1	-	.	-	.	-	-
COc1ccc(-c2cc3ccccc3n2CC(O)Cn2nc(C)cc2C)cc1 (stereo not given)	78	-	107	-	-	-
COCCNC(=O)c1cc2c(=O)n3cccc(C)c3nc2n1C	-	-	-	-	-	.
CN(C)c1ccnc2sc3c(SCc4ccc(Cl)cc4)ncnc3c12	-	-	-	-	-	-
Cc1sc2nc(COC(=O)c3ccc(O)cc3)[nH]c(=O)c2c1C	-	-	-	-	-	-
COc1ccc(Br)cc1/C=N/NC(=O)C(c1ccncc1)N1CCOCC1 (stereo not given)	-	-	-	-	-	-
S=c1[nH]c2ccccc2n2c(=S)[nH]nc12	-	-	-	-	41	-
CC(=O)Nc1ccc(Nc2ccc3c4c(cc(=O)n3C)-c3ccccc3C(=O)c24)cc1	-	-	-	-	65	-
CC1CCN(C(=O)/C(=C\c2ccco2)NC(=O)c2ccccc2)CC1	-	-	-	-	-	-
COc1ccc(C2CC(=O)N3CN(c4ccccc4F)CSC3=C2C#N)cc1OC (stereo not given)	-	-	-	-	-	-
COc1cc(-c2cc(=O)c3ccc(O)cc3o2)cc(OC)c1OC	.	.	.	.	45	.
Cc1cc(C(F)(F)F)n2nc(-c3cnn(C)c3C(F)(F)F)cc2n1	-	-	-	-	-	-
CCOC(=O)Cn1c(-c2ccccn2)nc2ccccc21	-	-	-	-	-	-
